Source: ChEMBL document CHEMBL4831479, “Discovery of Novel Thiophene-arylamide Derivatives as DprE1 Inhibitors with Potent Antimycobacterial Activities” (J Med Chem, 2021)
Converted amounts (≈) assume the structure as drawn.

Columns and labels:
Assay type in all cases: functional
Details in all cases: variant bovis BCG, 168 h, time 7 day
[1] = system: Mycobacterium tuberculosis; assay: Antibacterial activity against Mycobacterium bovis BCG transfected with pMV261:Mt-dprE1 assessed as bacterial growth inhibition incubated for 7 days by resazurin assay
How it was run: (§1)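 M. bovis BCG Pasteur carrying pMV261 (constitutive expression) with Mt-dprE1, Mt-dprE2 or empty vector; MIC after 7 days' exposure to compound, viability read as endogenous reductase conversion of resazurin to resorufin. INH used as control.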

[2] = system: Mycobacterium tuberculosis; assay: Antibacterial activity against Mycobacterium bovis BCG transfected with pMV261:Mt-dprE2 assessed as bacterial growth inhibition incubated for 7 days by resazurin assay; how it was run: as §1
[3] = system: Mycobacterium tuberculosis; assay: Antibacterial activity against wild type Mycobacterium bovis BCG assessed as bacterial growth inhibition incubated for 7 days by resazurin assay; how it was run: as §1

| Structure (SMILES) | MIC [1] [µg/mL] | MIC [2] [µg/mL] | MIC [3] [µg/mL] |
| --- | --- | --- | --- |
| CCOC(=O)NC(=O)c1ccsc1NC(=O)c1nc2ccccc2s1 | 15.4 (≈ 40.9 µM) |  |  |
| COC(=O)NC(=O)c1ccsc1NC(=O)c1ccc(C(=O)N2CCCCC2)c(F)c1 | > 1.98 | 0.25 (≈ 0.577 µM) |  |
| O=C(Nc1sccc1C(=O)Nc1nccc(C(F)(F)F)n1)c1ccc(C(=O)N2CCCCC2)cc1 | 12.8 (≈ 25.4 µM) | 1.6 (≈ 3.18 µM) | 1.6 (≈ 3.18 µM) |
| CCOC(=O)NC(=O)c1ccsc1NC(=O)c1ccc(C(=O)N2CCCCC2)c(F)c1 | > 0.51 |  | 0.064 (≈ 0.143 µM) |
| COC(=O)NC(=O)c1ccsc1NC(=O)c1ccc(C(=O)N2CCCCC2)cc1 | 12.2 (≈ 29.3 µM) | 1.52 (≈ 3.66 µM) | 0.76 (≈ 1.83 µM) |
| CCOC(=O)NC(=O)c1ccsc1NC(=O)c1ccc(C(=O)N2CCCCC2)cc1 | > 1.28 | 0.32 (≈ 0.745 µM) | 0.32 (≈ 0.745 µM) |
| CCOC(=O)NC(=O)c1ccsc1NC(=O)c1ccc(C(=O)N2CCCCC2)s1 | 8.96 (≈ 20.6 µM) | 0.56 (≈ 1.29 µM) | 0.28 (≈ 0.643 µM) |
